Laboratory results published in PMC12034384 (ImmunoHorizons, 2025).

Legend:
Jurkat = test: Cytotoxicity of peptides; type: cell-based, human; conditions: Fig. S1; concentrations up to 100 μM
Jurkat cells = test: IL-2 production after anti-CD3/anti-CD28 stimulation, ELISA; type: cell-based, human; conditions: 30 min preincubation, immobilized anti-CD3 (3 μg/ml)/anti-CD28 (1 μg/ml) 48 h, n = 4
Summary of the method: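 Jurkat cells were kept in RPMI 1640 with 10% FBS and 50 μM 2-mercaptoethanol. They were preincubated 30 min with test peptide or control peptide, then stimulated 48 h on immobilized anti-human CD3 (OKT3, 3 μg/ml) plus anti-CD28 (CD28.8, 1 μg/ml). Human IL-2 in supernatant was measured by ELISA. Mean ± SEM of 4 independent experiments, Sidak's test.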

STAP-1–ITK interaction = test: Coimmunoprecipitation, STAP-1–ITK interaction; type: binding, human; conditions: Fig. 2G
EL-4 cells = test: Spontaneous proliferation of EL-4 cells; type: cell-based, murine; conditions: 30 min preincubation, WST-8, n = 3
Summary of the method: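 Murine EL-4 T lymphoma cells were grown in RPMI 1640 with 10% FBS and 50 μM 2-mercaptoethanol without stimulation. They were preincubated 30 min with test or control peptide, and spontaneous proliferation was read with WST-8 reagent. Mean ± SEM of 3 independent experiments; Sidak's multiple comparisons.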

murine CD4+ T cells = test: IL-2 production of murine CD4+ T cells after anti-CD3/anti-CD28, ELISA; type: cell-based; conditions: 30 min preincubation, anti-CD3/anti-CD28 48 h, n = 4
Summary of the method: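 CD4⁺ T cells were purified from mouse spleen with a CD4⁺ isolation kit and cultured in RPMI 1640, 10% FBS, 50 μM 2-mercaptoethanol. After 30 min preincubation with test or control peptide, cells were stimulated 48 h on immobilized anti-mouse CD3 (145-2C11, 3 μg/ml) plus anti-CD28 (PV-1, 1 μg/ml). Mouse IL-2 in supernatant was measured by ELISA. Mean ± SEM, n = 4 independent experiments, Sidak's test.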

[1] = tested on: Ramos human B lymphoma cells; test: Spontaneous proliferation of Ramos cells; type: cell-based
[2] = tested on: HeLa human epithelial-like cells; test: Spontaneous proliferation of HeLa cells; type: cell-based
murine B cells = test: IgM-mediated IL-6 and IL-10 production in murine B cells; type: cell-based; conditions: compared with iCont-treated B cells
EAE mice = test: Experimental autoimmune encephalomyelitis; type: in vivo, C57BL/6 mice
mice = test: Tolerability in treated mice; type: in vivo; conditions: within the effective concentration range; data not shown
[3] = cited from earlier work
[4] = EAE mice, 40 µg/mouse i.v., vs iCont, n = 5
[5] = EAE mice, day 14 after MOG immunization, vs iCont, n = 10 to 12
[6] = EAE mice, day 14 after MOG immunization, vs iCont, n = 10 to 14

RRRRRRRRGGDLTCLTEQNSTEKNCAKFTL [N73-92]
cytotoxicity (Jurkat): high cytotoxicity at the concentration of 100 μM

RRRRRRRRGGEYEHYWTELRGTTLFFYTD [N41-59]
cytotoxicity (Jurkat): did not show significant cytotoxicity up to the concentration of 100 μM

RRRRRRRRGGPLYFEGFLLIKRSGYREYE [N26-43]
cytotoxicity (Jurkat): high cytotoxicity from the concentration of 3 μM

RRRRRRRRGGRRIFQERLKITALPLYFEGF [N12-31]
cytotoxicity (Jurkat): high cytotoxicity from the concentration of 3 μM

RRRRRRRRGGTDKKSIIYVDKLDIVDLTCL [N58-77]
cytotoxicity (Jurkat): high cytotoxicity from the concentration of 3 μM

RRRRRRRRGGTTLFF [iSP1]
IL-2 production following TCR stimulation (Jurkat cells): suppressed by iSP1 treatment in a concentration-dependent manner | STAP-1–ITK interaction (STAP-1–ITK interaction): suppressed | spontaneous cell proliferation (EL-4 cells): exhibited suppressed cell proliferation | IL-2 production upon TCR stimulation (murine CD4+ T cells): inhibited in CD4^+ T cells | spontaneous proliferation [1]: did not inhibit | spontaneous proliferation [2]: did not inhibit | IgM-mediated IL-6 production (murine B cells): no inhibition | IgM-mediated IL-10 production (murine B cells): no inhibition | area under the curve of EAE clinical score (EAE mice; 40 µg/mouse i.v. every other day, days 8–20, vs iCont, n = 20): significantly lower | demyelination in spinal cord (Luxol Fast Blue staining) (EAE mice; [4]): suppressed | immune cell infiltration in spinal cord (H&E staining) (EAE mice; [4]): suppressed | frequency of Th1 cells (IFN-γ expressing) among CD4+ cells in CNS (EAE mice; [5]): significantly lower | frequency of Th17 cells (IL-17 expressing) among CD4+ cells in CNS (EAE mice; [5]): significantly lower | absolute number of Th1 cells (IFN-γ expressing CD4+ T cells) in CNS (EAE mice; [6]): significantly lower | absolute number of Th17 cells (IL-17 expressing CD4+ T cells) in CNS (EAE mice; [6]): significantly lower | abnormal phenotypes in treated mice (mice): did not show any abnormal phenotypes | stability of cell-penetrating R8 sequence in vivo [3]: unstable and easy to dissociate in vivo
